Ins promoter up = MIN6 insulin promoter up-regulation. MIN6 insulin promoter-GFP reporter, high-content imaging; hits give high values. z-score at 5 µM. 190,000 compounds, 0.3% hits;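 active = z-score above 3 at 5 µM with at least 500 cells counted in the well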
BB579 growth dn = yeast BB579 growth reduction in restrictive medium; inhibition, % at 10 µM; 140,000 compounds, 0.51% hits; AID 804; S. cerevisiae BB579 growth, OD615, 48 h;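 active = inhibition above a set limit, 3 SD over the mean compound inhibition, cut at about 44% in these data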
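Test system: DeaD yeast strain BB579 / Buffer or medium: restrictive glucose-based CSMM-D medium / Doses: single 10 µM dose / Schedule: 4 h cell preincubation, 48 h compound exposure, 30 °C humidified / Technique: culture absorbance at 615 nm / Controls: amphotericin B positive control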
Yeast lifespan up = extends the lifespan of yeast | inhibition of the nicotinamide effect, % at 10 µM | 130,000 compounds, 0.68% hits | S. cerevisiae growth with nicotinamide, OD615; deaD strain in restrictive glucose medium | AID 775;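 active = inhibition above a set limit, placed 3 SD over the median of all compounds, cut at about 26% in these data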;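 also: 0% = nicotinamide-treated wells and 100% = cells grown without nicotinamide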
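Test system – modified budding yeast, DeaD strain · Compound – single dose 10 µM compound, 0.25% DMSO · Times – culture preincubation 4 h, compound exposure 48 h, both 30 °C · Detection – optical density (absorbance) at 615 nm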
Insulin prom inh = TRM-6 insulin promoter activity inhibition | TRM-6 cells (human fetal islet line), insulin promoter-eGFP reporter, imaging; reporter expression induced with tamoxifen | inhibition, % at 2 µM | 130,000 compounds, 0.9% hits;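 active = inhibition above the mean plus 3 SD, with well images judged a real hit on visual review, cut at about 60% in these data, passing the limit was not always enough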
RAM inhibit = inhibitors of the yeast RAM network; S. cerevisiae dse1pr::URA3 reporter, 5-FOA growth OD615, 2 d; analog-sensitive cbk1-as2 kinase mutant strain; inhibition, % at 50 µM; 190,000 compounds, 1.8% hits; AID 868;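 active = inhibition above a set limit, 3 SD over mean compound inhibition, cut at about 8.4% in these data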;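 also: 0% = DMSO-only wells with no growth and 100% = 10 µM 1-NA-PP1 full growth; inhibition rescues growth on 5-FOA so higher OD means more RAM inhibition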
* hit, by the source's call; / = no result given. Compounds with a hit are over-represented: about 3.1% of the library has one in this group of screens.

SMILES	Ins promoter up	BB579 growth dn	Yeast lifespan up	Insulin prom inh	RAM inhibit
COc1cc(/C=N/NC(=O)c2cn(-c3cccc(C)n3)cn2)ccc1O	1.13	/	/	/	3.1
CCOC(=O)/C(=N\Nc1ccccc1)S(=O)(=O)c1ccccc1	0.21	-28.0	0.8	-54.8	-0.1
Cc1ccc(S(=O)(=O)NC(=O)c2cc(C)n(-c3ccc(N(C)C)cc3)c2C)cc1	1.06	-43.9	0.0	/	2.4
COc1ccccc1-c1cc(C(F)(F)F)nc(S(=O)(=O)CCCC(=O)Nc2cccnc2Cl)n1	0.58	/	/	73.3*	2.5
Cc1nn2c(nc1=O)SCC(c1ccccc1)=N2	0.46	-76.4	-10.8	81.6*	1.2
CC(=O)Nc1sc(C)c(C)c1C(=O)OCC(=O)Nc1cc(S(=O)(=O)N2CCCCC2)ccc1Cl	0.33	-34.8	1.8	0.0	1.9
Cc1cc(C)cc(OCCNS(=O)(=O)c2cccs2)c1	/	/	/	/	0.8
O=S1(=O)CCN(OCc2ccc(Cl)cc2)CC1	0.02	/	/	6.7	2.2
COc1ccc(NS(=O)(=O)c2cc(NC(=O)[C@@H](NC(=O)c3ccccc3)C(C)C)ccc2C)cc1	0.5	-33.3	1.4	10.0	8.6*
Cc1snc(S(=O)(=O)/C(C#N)=N/Nc2cccc(C(F)(F)F)c2)c1C#N	0.32	-42.4	-15.2	75.0*	3.8
COc1cc([N+](=O)[O-])ccc1NC(=O)CSc1nnc(C)c(C)n1	0.09	/	/	/	0.7
Cc1ccc(CNC(=O)c2ccc(Cn3nc(C)c(Cl)c3C)o2)cc1	-0.29	99.3*	-11.7	14.3	-0.9
CC1CCN(S(=O)(=O)c2ccc3c(c2)c(=O)c(C(=O)N2CCCCC2)cn3C)CC1	4.9*	-21.2	-0.2	38.7	-0.1
O=C(Oc1ccccc1)n1c(=S)oc2ccccc21	-0.01	-9.7	-11.8	-10.3	0.0
COc1ccccc1CC(=O)NC1CC(C)(C)NC(C)(C)C1	3.65*	-13.5	-7.6	-37.5	0.6
COc1ccc(NCc2nc3ccccc3n2CCOc2ccc(C)cc2)cc1	-3.98	92.3*	4.8	-17.2	-0.3
O=C(NNC(=S)NC(=O)C12CC3CC(CC(C3)C1)C2)c1ccncc1	-0.27	74.3*	-3.5	/	-1.2
O=Cc1ccccc1OS(=O)(=O)c1ccccc1	0.28	-24.2	49.5*	35.7	-1.4
O=C(O)CCC1OC(=O)C(O)=C1c1ccccc1 (configuration not stated)	0.83	/	/	/	/
CCn1c(=O)c(C(=O)NNS(=O)(=O)c2ccc(Cl)cc2)c(O)c2ccccc21	-0.17	-30.3	28.2*	/	0.6
COc1ccc(N2CCN(C(=O)CCCn3c(=O)[nH]c4cc(Cl)ccc4c3=O)CC2)cc1	0.01	-25.3	-1.3	74.2*	0.6
CCc1nc(SCC(=O)c2ccc3c(c2)OCCO3)c2ccccc2n1	-0.34	-68.6	147.2*	40.6	1.7
Cc1ccc(NC(=O)Cc2ccc(-n3cccc3)cc2)c(C)c1	0.04	-21.0	0.8	8.0	1.9
O=C(CSc1nnc(SCc2ccccc2)s1)N/N=C/C=C/c1ccccc1[N+](=O)[O-]	-0.62	-11.6	-6.1	/	-0.5
Cc1c(Cc2ccccc2)sc(NC(=O)/C=C/c2cccc3ccccc23)c1C(N)=O	-0.39	-36.5	4.7	/	9.8*
SMILES	Ins promoter up	BB579 growth dn	Yeast lifespan up	Insulin prom inh	RAM inhibit
CCC(NC(=O)NCc1ccccc1)(C(F)(F)F)C(F)(F)F	0.16	-18.6	2.5	71.4*	-0.5
CCCc1nc2ccccc2n1CCOc1ccccc1	0.68	-32.1	-2.8	25.0	0.0
CCc1nnc(NC(=O)CSc2nc(C3CCCCC3)nc3ccccc23)s1	/	-67.2	6.6	33.3	10.1*
COCCNC(=O)C(c1ccc(C)o1)N(Cc1ccc(OC)cc1)C(=O)Cn1nnc2ccccc21 (configuration not stated)	-0.09	-48.4	-0.4	5.3	10.5*
CCOC(=O)c1ccccc1NS(=O)(=O)c1ccc(S(=O)(=O)N2CCCC2)cc1	-0.4	-31.5	1.7	/	10.2*
CCOC(=O)c1cnc(C(F)(F)F)nc1Oc1ccccc1	0.91	/	/	/	/
COCCCn1c(SCC(=O)N2CCc3ccccc32)nnc1-c1ccoc1C	/	/	/	-25.0	/
NC(=O)COC(=O)CCCSc1nc2ccccc2s1	1.88	/	/	/	-0.4
CCn1c(SCCOc2ccc(OC)cc2)nnc1C(CO)NC(=O)c1ccc(OC)cc1 (configuration not stated)	/	-14.1	-5.9	-40.0	2.0

Source: PubChem (several laboratories)
